The source made the active and inactive calls. The rule behind the calls is not given here.
Assays:
[1] = test system: HL-60; assay: Cell cycle arrest in human HL60 cells assessed as accumulation at S phase at 30 uM after 24 hrs using propidium iodide staining by flow cytometry (reference value: 50%); type: functional
[2] = test system: HL-60; assay: Cell cycle arrest in human HL60 cells assessed as accumulation at G2 phase at 30 uM after 24 hrs using propidium iodide staining by flow cytometry (reference value: 10%); type: functional
[3] = test system: HL-60; assay: Cell cycle arrest in human HL60 cells assessed as accumulation at G1 phase at 30 uM after 24 hrs using propidium iodide staining by flow cytometry (reference value: 40%); type: functional
[4] = test system: HL-60; assay: Induction of apoptosis in human HL60 cells at 30 uM after 24 hrs using propidium iodide staining by flow cytometry (reference value: 5%); type: functional
[5] = test system: HL-60; assay: Cell cycle arrest in human HL60 cells assessed as accumulation at S phase at 20 uM after 24 hrs using propidium iodide staining by flow cytometry (reference value: 50%); type: functional
[6] = test system: HL-60; assay: Cell cycle arrest in human HL60 cells assessed as accumulation at S phase at 5 uM after 24 hrs using propidium iodide staining by flow cytometry (reference value: 50%); type: functional
[7] = test system: HL-60; assay: Cell cycle arrest in human HL60 cells assessed as accumulation at G2 phase at 5 uM after 24 hrs using propidium iodide staining by flow cytometry (reference value: 10%); type: functional
[8] = test system: HL-60; assay: Cell cycle arrest in human HL60 cells assessed as accumulation at G1 phase at 5 uM after 24 hrs using propidium iodide staining by flow cytometry (reference value: 40%); type: functional
[9] = test system: HL-60; assay: Induction of apoptosis in human HL60 cells at 5 uM after 24 hrs using propidium iodide staining by flow cytometry (reference value: 5%); type: functional
[10] = test system: HL-60; assay: Antiproliferative activity against human HL60 cells after 48 hrs by SRB assay; type: functional, cell-based; details: HL-60, 48 h
[11] = test system: T47D; assay: Antiproliferative activity against human T47D cells after 48 hrs by SRB assay; type: functional, cell-based
[12] = Antiproliferative activity against human MIAPaCa2 cells after 48 hrs by SRB assay; type: functional, cell-based; details: MIA PaCa-2, 48 h
[13] = test system: PC-3; assay: Antiproliferative activity against human PC3 cells after 48 hrs by SRB assay; type: functional, cell-based; details: PC-3, 48 h
[14] = test system: A549; assay: Antiproliferative activity against human A549 cells after 48 hrs by SRB assay; type: functional, cell-based; details: A549, 48 h
[15] = test system: T47D; assay: Antiproliferative activity against human T47D cells assessed as growth inhibition at 10 uM after 48 hrs by SRB assay; type: functional; details: read-out: GI
[16] = test system: HL-60; assay: Antiproliferative activity against human HL60 cells assessed as growth inhibition at 10 uM after 48 hrs by SRB assay; type: functional; details: HL-60, 48 h, read-out: GI
[17] = test system: PC-3; assay: Antiproliferative activity against human PC3 cells assessed as growth inhibition at 10 uM after 48 hrs by SRB assay; type: functional; details: PC-3, 48 h, read-out: GI
[18] = Antiproliferative activity against human MIAPaCa2 cells assessed as growth inhibition at 10 uM after 48 hrs by SRB assay; type: functional; details: MIA PaCa-2, 48 h, read-out: GI
[19] = test system: T98G; assay: Antiproliferative activity against human T98G cells assessed as growth inhibition at 10 uM after 48 hrs by SRB assay; type: functional; details: read-out: GI
[20] = test system: A-431; assay: Antiproliferative activity against human A431 cells assessed as growth inhibition at 10 uM after 48 hrs by SRB assay; type: functional; details: A-431, 48 h, read-out: GI
[21] = test system: A549; assay: Antiproliferative activity against human A549 cells assessed as growth inhibition at 10 uM after 48 hrs by SRB assay; type: functional; details: A549, 48 h, read-out: GI
[22] = Antiproliferative activity against human NCI-H322 cells assessed as growth inhibition at 10 uM after 48 hrs by SRB assay; type: functional; details: NCI-H322, 48 h, read-out: GI
[23] = test system: HL-60; assay: Cell cycle arrest in human HL60 cells assessed as accumulation at G2 phase at 20 uM after 24 hrs using propidium iodide staining by flow cytometry (reference value: 10%); type: functional
[24] = test system: HL-60; assay: Induction of apoptosis in human HL60 cells at 20 uM after 24 hrs using propidium iodide staining by flow cytometry (reference value: 5%); type: functional
[25] = test system: HL-60; assay: Cell cycle arrest in human HL60 cells assessed as accumulation at G1 phase at 20 uM after 24 hrs using propidium iodide staining by flow cytometry (reference value: 40%); type: functional
[26] = test system: HL-60; assay: Induction of apoptosis in human HL60 cells assessed as reduction of procaspase-3 expression after 24 hrs by Western blot analysis; type: functional, cell-based
Procedure, shortened: (§1)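 Cells treated 24 h (HL-60 at 5, 20, 30 µM; A549 at 1, 3, 10 µM); RIPA lysates, 70 µg protein resolved by SDS-PAGE, transferred to PVDF, blocked in 5% milk, probed for PARP-1 and procaspase-3 with HRP secondaries, ECL detection.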

[27] = test system: HL-60; assay: Induction of apoptosis in human HL60 cells assessed as cleavage of PARP1 after 24 hrs by Western blot analysis; type: functional, cell-based; procedure, shortened: as §1
[28] = test system: HL-60; assay: Induction of apoptosis in human HL60 cells assessed as loss of mitochondrial potential at 30 uM after 24 hrs using rhodamine-123 staining by flow cytometric analysis (reference value: 2%); type: functional
[29] = test system: HL-60; assay: Induction of apoptosis in human HL60 cells assessed as loss of mitochondrial potential at 20 uM after 24 hrs using rhodamine-123 staining by flow cytometric analysis (reference value: 2%); type: functional
[30] = test system: HL-60; assay: Induction of apoptosis in human HL60 cells assessed as loss of mitochondrial potential at 5 uM after 24 hrs using rhodamine-123 staining by flow cytometric analysis (reference value: 2%); type: functional
[31] = test system: HL-60; assay: Induction of apoptosis in human HL60 cells assessed as morphological changes at 5 to 30 uM after 24 hrs using DAPI staining by fluorescence microscopic analysis; type: functional, cell-based
Procedure, shortened: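 HL-60 treated 24 h at indicated concentrations, then methanol-fixed, DAPI-stained and examined by fluorescence microscopy for cellular and nuclear apoptotic morphology, following the A549 protocol.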

Compound: c1ccc(Nc2nc3c(N4CCOCC4)ncnc3s2)cc1
- Activity [1]: 54%
- Activity [2]: 5%
- Activity [3]: 41%
- Activity [4]: 24%
- Activity [5]: 42%
- Activity [6]: 45%
- Activity [7]: 12%
- Activity [8]: 43%
- Activity [9]: 9%
- IC50 [10]: 8 µM
- IC50 [11]: 59 µM
- IC50 [12]: 54 µM
- IC50 [13]: 17 µM
- IC50 [14]: 13 µM
- inhibition of growth at 10 µM [15]: 12%
- inhibition of growth at 10 µM [16]: 59%
- inhibition of growth at 10 µM [17]: 45%
- inhibition of growth at 10 µM [18]: 12%
- inhibition of growth at 10 µM [19]: 26%
- inhibition of growth at 10 µM [20]: 4%
- inhibition of growth at 10 µM [21]: 38%
- inhibition of growth at 10 µM [22]: 7%
- Activity [23]: 7%
- Activity [24]: 12%
- Activity [25]: 51%
- Activity [26]: Dose-dependent effect
- Activity [27]: Dose-dependent effect
- Activity [28]: 26%
- Activity [29]: 16%
- Activity [30]: 9%
- Activity [31]: Active
